Sampled rows, rich in hits. Any-hit rate of the full collection: about 3.7%.
NPY1 pot ag = NPY-Y1 receptor potentiators or agonists, primary screen, cell-based. AID 1304, 2008. 220,000 compounds, 0.37% hits. activation, % at 3.6 µM. Neuropeptide Y receptor type 1 (Homo sapiens), P25929. NPY-Y1 expressing cells, potentiator/agonist activation; in the data active means activation above about 33%, passing the limit was not always enough;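 further: cells stimulated with NPY at EC10 then isoproterenol at EC100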
Furin inhibitor = human furin inhibitors, primary screen, biochemical, fluorescence intensity | P09958 | purified furin, fluorogenic substrate cleavage | inhibition, % at 20 µM or 30 µM | 220,000 compounds, 0.061% hits | AID 463115, 2010; in the data active means inhibition above about 25%
Target sequence (P09958 108-714 limits assumed): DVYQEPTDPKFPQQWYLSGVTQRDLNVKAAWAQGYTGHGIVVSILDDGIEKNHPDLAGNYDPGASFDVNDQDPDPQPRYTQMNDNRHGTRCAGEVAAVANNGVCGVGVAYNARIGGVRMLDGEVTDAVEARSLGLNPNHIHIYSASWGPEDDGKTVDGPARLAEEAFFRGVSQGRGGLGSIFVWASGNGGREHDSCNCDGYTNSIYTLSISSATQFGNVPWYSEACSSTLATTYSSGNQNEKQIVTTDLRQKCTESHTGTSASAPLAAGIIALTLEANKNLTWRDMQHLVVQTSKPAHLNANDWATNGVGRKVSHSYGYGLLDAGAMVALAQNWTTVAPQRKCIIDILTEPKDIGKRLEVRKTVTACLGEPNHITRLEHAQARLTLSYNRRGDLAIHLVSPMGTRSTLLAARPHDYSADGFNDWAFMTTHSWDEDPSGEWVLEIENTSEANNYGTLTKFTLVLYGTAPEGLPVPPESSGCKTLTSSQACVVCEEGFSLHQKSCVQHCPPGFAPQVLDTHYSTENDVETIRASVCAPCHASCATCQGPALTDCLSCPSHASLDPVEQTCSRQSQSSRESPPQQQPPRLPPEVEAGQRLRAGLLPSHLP
NPY-Y2 antag = NPY-Y2 receptor antagonists, primary screen, cell-based | Neuropeptide Y receptor type 2 (Homo sapiens), P49146 | NPY-Y2 expressing cells, antagonist mode | inhibition, % at 2.7 µM | 140,000 compounds, 0.99% hits | AID 793, 2007; in the data active means inhibition above about 17%
NPY-Y2 PAM-ag = NPY-Y2 potentiators or agonists, primary screen, cell-based. Neuropeptide Y receptor type 2 (Homo sapiens), P49146. cells expressing NPY-Y2, potentiator/agonist read-out. activation, % at 3.6 µM. 220,000 compounds, 0.45% hits; in the data active means activation above about 27%;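 further: cells stimulated with NPY near EC25 plus isoproterenol at EC100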
NPY Y1 blocker = NPY-Y1 receptor antagonists, primary screen, cell-based | Neuropeptide Y receptor type 1 (Homo sapiens), P25929 | HEK293-CNG Y1 cells, membrane potential fluorescence; NPY at EC95, then isoproterenol | inhibition, % at 3.6 µM | 200,000 compounds, 1% hits;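 active means inhibition above the campaign mean inhibition of all tested compounds plus 3 SD, cut at about 20% in these data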
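Test system: HEK293 cells co-expressing NPY Y1 receptor and cyclic-nucleotide gated channel; Also added: NPY (25 nM), isoproterenol (1 µM), Ro 20-1724 (25 µM); Compound dosing: one concentration, 3.6 µM, in 0.4% DMSO; Timing: dye 3 h, compound 60 min room temperature, stimulation 45 min; Technique: Membrane-potential fluorescent dye readout.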
KCC2 mod = KCC2 cotransporter modulators, thallium flux, primary screen, cell-based, HEK293 KCC2, FluoZin-2 fluorescence, MLSMR; AID 1456, 2008; KCC2 cells, thallium flux FluoZin-2 fluorescence; B-score of Tl+ flux slope (higher = more flux/activation; lower = inhibition) at 10 µM; 190,000 compounds, 2.2% hits;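 active means thallium flux slope and its plate-corrected score both differing from the plate sample mean at a set confidence after two filtering rounds, in either direction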;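 further: slope of fluorescence scaled to starting intensity during 10 to 20 s after thallium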
KCC2 secondary = KCC2 modulators in sodium-free buffer, confirmation, cell-based, HEK293 KCC2, thallium flux, secondary assay | shares compounds with KCC2 mod | FluoZin2 fluorescence; stronger effect = higher value | normalised thallium flux (F/F0 slope) at 10 µM | 3,700 compounds, 15% hits | AID 1713, 2009;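 active means thallium flux slope above the same plate's solvent-only control mean plus 3 SD; inconclusive means the two replicate wells disagree; inactive means no significant difference from solvent-only control wells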
KCC2 bumet counter = thallium flux persisting under bumetanide in KCC2 cells, confirmation, counter-screen for KCC2 modulator project, cell-based, HEK293 KCC2, FluoZin2, secondary assay 3. shares compounds with KCC2 mod. HEK293-KCC2 + bumetanide/ouabain; stronger effect = higher value. normalized thallium flux at 10 µM. 3,700 compounds, 49% hits;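 active means thallium entry rate above the same plate's blocked-transporter control wells by more than 3 SD; inconclusive means the two repeat wells disagree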;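 further: raw slope of fluorescence over initial fluorescence between 10 and 20 s after thallium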
KCC2 sec2 = KCC2 modulators without ouabain present, confirmation, cell-based, HEK293 KCC2, thallium flux, FluoZin2, secondary assay 2; AID 1715, 2009; thallium flux FluoZin2 fluorescence; actives lie on both sides; F/F0 rise rate, 10–20 s post-thallium; shares compounds with KCC2 mod; 3,700 compounds, 23% hits; normalized thallium flux at 10 µM;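 active means thallium flux slope more than 3 SD above or below the plate's solvent-only control mean, mostly below; inconclusive means the two repeat wells disagreed; inactive means no significant shift from solvent-only controls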
HEK counter1 = thallium flux modulation in parental HEK cells, confirmation, counter-screen for KCC2 modulator project, cell-based, counterscreen 1 | shares compounds with KCC2 mod | HEK293 parental cells, thallium flux FluoZin2, ouabain; baseline-ratio fluorescence slope, 10–20 s after thallium | thallium flux rate (normalised fluorescence) at 10 µM | 3,700 compounds, 46% hits;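 active means thallium flux rate significantly above the same plate's solvent-only control wells, beyond their mean plus 3 SD; inconclusive means the two replicate wells gave conflicting results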
KCC2 ouabain = KCC2 inhibitors and activators, ouabain retest, confirmation, HEK-KCC2 cells | AID 1717, 2009 | HEK293-KCC2, thallium flux FluoZin2 fluorescence; bidirectional: low = inhibitor, high = activator | shares compounds with KCC2 mod | raw Tl+ flux slope (below DMSO = inhibition, above = activation) at 10 µM | 3,700 compounds, 48% hits;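 active means thallium flux slope beyond 3 SD from same-plate DMSO control mean in most replicates, usually higher, sometimes lower; inconclusive means repeat tests gave conflicting results; inactive means no significant difference from controls in most replicates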;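 further: slope of initial-normalized fluorescence between seconds 10 and 20 after thallium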
HEK293 Tl flux2 = native HEK Tl+ uptake effects, second counter-screen – HEK cells, counterscreen 2, counter-screen for KCC2 modulator project, confirmation; AID 1718, 2009; HEK293 parental, thallium flux FluoZin-2 fluorescence slope; thallium flux slope at 10 µM; 3,700 compounds, 33% hits; shares compounds with KCC2 mod;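 active means thallium flux slope above the same plate's solvent-control mean plus 3 SD in both duplicate wells; inconclusive means duplicate wells that disagreed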;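 further: run without ouabain in cells lacking the KCC2 cotransporter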
Large screens that a line does not name were inactive (follow-up assays come after a bar, where shown).

CCOC(=O)C1=NN(C(=O)c2ccc(OC)cc2)C(O)(c2ccc(Cl)cc2)C1 (stereo unspecified)	KCC2 mod 66 | KCC2 secondary inconclusive | KCC2 bumet counter 0.093 | KCC2 sec2 0.077 | HEK counter1 0.095 | KCC2 ouabain 0.087 | HEK293 Tl flux2 0.064
O=C(NCCCCc1ccccc1)C1CC(c2ccccc2[N+](=O)[O-])=NO1 (stereo unspecified)	KCC2 mod -6.39 | KCC2 secondary inactive | KCC2 bumet counter inactive | KCC2 sec2 0.0212 | HEK counter1 inactive | KCC2 ouabain 0.0128 | HEK293 Tl flux2 inactive
CCOC(=O)N1CCN(c2nc3ccccc3nc2C(C#N)S(=O)(=O)c2ccc(C)cc2)CC1 (stereo unspecified)	none (no result: KCC2 mod) | KCC2 secondary inactive | KCC2 bumet counter inactive | KCC2 sec2 0.027 | HEK counter1 inconclusive | KCC2 ouabain inconclusive | HEK293 Tl flux2 inconclusive
O=C(Nc1cccc(Cl)c1)c1cccc(Oc2ccc([N+](=O)[O-])cc2Cl)c1	none
CCn1c(SCC(N)=O)nnc1-c1ccc(S(=O)(=O)N2CCN(C)CC2)cc1	KCC2 mod 3.7 | KCC2 secondary inactive | KCC2 bumet counter inactive | KCC2 sec2 inactive | HEK counter1 inconclusive | KCC2 ouabain inactive | HEK293 Tl flux2 inconclusive
Cc1nc(-c2ccc3c(c2)OCCCO3)cs1	none (no result: NPY-Y2 antag, NPY Y1 blocker)
CCOC(=O)C1=NN(C(=O)COc2ccccc2)C(O)(c2ccc(Cl)cc2)C1 (stereo unspecified)	KCC2 mod 6.7 (no result: NPY-Y2 antag) | KCC2 secondary 0.012 | KCC2 bumet counter 0.029 | KCC2 sec2 inactive | HEK counter1 0.013 | KCC2 ouabain inactive | HEK293 Tl flux2 inconclusive
O=C(O)C1=C[C@H](c2csc3ccccc23)C[C@H](OCCCCO)O1	none (no result: NPY-Y2 antag)
CN1CCN(c2ccccc2NC(=O)c2ccc(N3CCCC3)c([N+](=O)[O-])c2)CC1	none (no result: NPY-Y2 antag)
Cc1cccc(-n2c(=S)[nH]c3sc4c(c3c2=O)CCc2ccccc2-4)c1	KCC2 mod 21 (no result: NPY-Y2 antag) | KCC2 secondary 0.02 | KCC2 bumet counter 0.046 | KCC2 sec2 inactive | HEK counter1 0.04 | KCC2 ouabain 0.043 | HEK293 Tl flux2 0.018
CCn1c(NC(=O)c2cccs2)nc2ccccc21	KCC2 mod 27 | KCC2 secondary inactive | KCC2 bumet counter 0.03 | KCC2 sec2 inactive | HEK counter1 0.019 | KCC2 ouabain inconclusive | HEK293 Tl flux2 0.021
